# Screening results: PubChem, several laboratories
# This is a sample that favours compounds with a hit; in the whole collection about 1.2% have one here.
# S1P4 ag: activates the human S1P4 receptor; 220,000 compounds, 0.35% hits; AID 1509; S1P4-expressing cell line, agonist reporter assay; O95977; activation, % at 4.98 µM; in the data active = activation above about 11%;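 also: 0% = DMSO vehicle and 100% = reference agonist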
# Target sequence (O95977 whole entry, looked up): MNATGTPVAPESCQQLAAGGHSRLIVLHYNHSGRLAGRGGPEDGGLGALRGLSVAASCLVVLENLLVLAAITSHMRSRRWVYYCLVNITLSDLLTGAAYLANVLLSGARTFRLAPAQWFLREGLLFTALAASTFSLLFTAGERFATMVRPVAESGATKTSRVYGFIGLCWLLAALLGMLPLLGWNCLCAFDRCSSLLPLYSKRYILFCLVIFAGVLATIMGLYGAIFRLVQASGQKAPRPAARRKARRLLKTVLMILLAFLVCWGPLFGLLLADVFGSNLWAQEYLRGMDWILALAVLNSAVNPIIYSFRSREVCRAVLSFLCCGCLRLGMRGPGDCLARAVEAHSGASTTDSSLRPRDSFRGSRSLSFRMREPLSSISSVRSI
# Calb biofilm kill: mixture kills Candida albicans biofilm cells; C. albicans biofilm persisters + clotrimazole, fluorescence viability; primary screen in compound mixtures of four per well; inhibition, % at 7.6 µM; 120,000 compounds, 0.02% hits; AID 1242;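 active = inhibition above 30.3% in the primary screen of four-compound pools, then above 30% when the compound was retested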;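 also: compounds exposed to preformed 24 h biofilms for 48 h; 0% = untreated biofilm control and 100% = clotrimazole plus chlorhexidine kill blank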
#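 System: C. albicans CAF4-2 wild-type biofilms; Medium: RPMI/MOPS medium, pH 7.0; Reagent: Clotrimazole, 50 µg/mL; Times: biofilm formation 24 h, compound exposure 48 h, 37 °C; Detection: 2-h Alamar Blue fluorescence, 535/590 nm excitation/emission; Evaluation: percent inhibition of biofilm viability.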
# S1P3 antag: blocks the human S1P3 receptor. Q99500. CHO S1P3 NFAT-BLA reporter, FRET fluorescence, antagonist mode. inhibition, % at 4.98 µM. 170,000 compounds, 0.27% hits;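 active = inhibition above the plate cutoff, the mean inhibition of test wells on that plate plus 3 SD, cut at about 28% in these data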;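 also: cells challenged with S1P at its EC80 of 0.8 µM; blue over green emission ratio from cleaved BLA substrate after 4 h stimulation; 0% = S1P-stimulated wells and 100% = unstimulated DMSO-only wells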
# S1P4 antag: blocks the human S1P4 receptor; 220,000 compounds, 0.26% hits; AID 1510; O95977; inhibition, % at 4.98 µM; S1P4-expressing cells, antagonist mode, reporter read-out; in the data active = inhibition above about 29%;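 also: 0% = wells stimulated with agonist and 100% = vehicle wells without agonist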
# HMGR II inh: blocks class II HMG-CoA reductase of Enterococcus faecalis. purified E. faecalis HMGR, NADPH absorbance 340 nm kinetic. inhibition, % at 10 µM. 190,000 compounds, 0.41% hits. AID 1066;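 active = inhibition above a set limit, the median over all tested compounds plus 3 SD, cut at about 9.5% in these data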;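 also: enzyme runs in reverse so mevalonate oxidation gives rising NADPH absorbance; 0% = complete reaction with DMSO and 100% = background rate lacking mevalonate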
# Rad51 HR inh: blocks human Rad51 in homologous recombination; 200,000 compounds, 0.085% hits; inhibition, % at 10 µM; Q06609; hRad51 DNA strand exchange, fluorescence dequenching;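 active = inhibition above 40% at the single screening dose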;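 also: 0% = DMSO control wells and 100% = blanks with heterologous ssDNA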
#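 Test system – preformed human Rad51 ssDNA filaments · Reagent – Donor/quencher-labelled 47-bp dsDNA substrate · Incubation – 37 °C 15-min filament assembly, 30-min compound preincubation, 15-min exchange · Signal – FRET fluorescence dequenching, excitation 485 nm, emission 520 nm · Read-out – percent inhibition from fluorescence, normalised to plate control and blank means · Benchmarks – plate control and blank wells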
# Starred values were filed as active, the others as inactive; · = no result given.
SMILES,S1P4 ag,Calb biofilm kill,S1P3 antag,S1P4 antag,HMGR II inh,Rad51 HR inh
O=C(Nc1ccccc1F)N(Cc1ccc(F)cc1)Cc1nc2ccccc2c(=O)[nH]1,1,5,-9,9,-1,·
O=C(Nc1ccncc1)c1cn(-c2ccccc2)nc1-c1cccs1,-1,·,·,-11,13*,·
COC(=O)c1ccc(-n2c(C)cc(C(=O)CSc3cccc[n+]3[O-])c2C)cc1,4,9,-1,-24,2,73*
N#C/C(=C\c1ccncc1)c1nc2ccccc2o1,-1,24,-18,22,·,·
O=C(Nn1cnnc1)c1ccccc1CCc1ccccc1,-1,·,64*,-8,-5,-4
Clc1ccc2nnnc(-c3ccccc3)c2c1,0,3,14,-10,1,9
CC(C)(C)OC(=O)N[C@@H](Cc1ccccc1)c1nnc(S(=O)(=O)Cc2ccccc2)o1,-4,·,-9,73*,5,2
Cc1cc(/C=N\NC(=O)COc2cccc3cccnc23)c(C)n1-c1ccccc1,0,13,-16,-19,4,1
Cc1ccc(NC(=O)CC2NCCNC2=O)cc1Cl (stereo not drawn),1,-1,-10,-18,-3,12
CC(C)N(C(C)C)S(=O)(=O)c1ccc(NN)nc1,1,10,1,-7,·,43*
O=C(NCc1ccco1)C1CCCN(S(=O)(=O)c2ccc(Br)cc2)C1 (stereo not drawn),1,5,0,-10,11*,-21
O=C1/C(=C/c2cccs2)Sc2ccccc21,-1,15,-5,-6,11*,-16
O=C(CO/N=C/c1ccccc1OC(F)F)NC1CCCCC1,0,19,1,-26,-9,·
CC1(C)CC(=O)CC(=Nc2ccc(C(=O)O)cc2)C1,0,·,103*,-8,-3,2
c1ccc(-n2nnnc2Cc2nnnn2-c2ccccc2)cc1,-1,10,-15,-20,3,-14
CCN(CC)c1ccc(-c2n[nH]c(=S)n2-c2ccccc2C)cc1,1,5,-8,-10,14*,-1
O=C(CSc1ccc2ccccc2c1)Nc1ncccn1,3,7,-8,-4,-6,-1
CCN(C(=O)Cn1cc(C(F)(F)F)ccc1=O)c1c(N)n(Cc2ccccc2)c(=O)[nH]c1=O,3,16,-10,-23,16*,-6
Cc1cc(-c2ccccc2)nc(N(C)N)c1S(C)(=O)=O,2,14,6,-2,11*,6
Cc1ccc(N(CC(=O)N2CCOCC2)S(=O)(=O)c2ccccc2)cc1,0,·,·,1,12*,-5
O=C(Nc1ncc(Br)s1)C(Cc1ccccc1)n1cccc1 (stereo not drawn),0,·,67*,24,-6,2
OCC1(Cc2ccccc2)CCN(Cc2ccccn2)CC1,0,7,0,-3,-4,2
O=C(Nc1ccc(F)cc1F)c1c(C(F)(F)F)ccnc1Oc1cccc(C(F)(F)F)c1,-1,7,19,11,·,6
CC1CCN(c2nc3c(cc2C#N)COC(C)(C)C3)CC1,-1,18,-7,-13,9.7*,-4
NC(=O)c1c(NC(=O)c2cccs2)sc2c1CCCCCC2,0,·,54*,-20,0,5
SMILES,S1P4 ag,Calb biofilm kill,S1P3 antag,S1P4 antag,HMGR II inh,Rad51 HR inh
O=C(Nc1ccc(Oc2ccccc2)cc1)c1ccc(Cn2c(=O)[nH]c3ccsc3c2=O)cc1,4,7,-9,-9,20*,·
COc1ccc2nc3sc(C(=O)NCc4cccs4)c(N)c3cc2c1,0,·,54*,-1,-1,-7
O=C(CSc1nnnn1-c1ccccc1)Nc1ccc(N2CCOCC2)c(Cl)c1,1,·,20,16,15*,1
S=c1[nH]ccn1-c1cccc(Cl)c1Cl,-2,26,-11,-3,·,·
COc1ccc(NC(=O)COC(=O)CCNS(=O)(=O)c2ccc(Cl)cc2)cc1,1,4,4,-19,·,43*
N#CCCS(=O)(=O)c1nnnn1-c1ccccc1,-7,·,21,38*,·,3
CC1(C)CC(=O)C/C(=N/NC(=O)c2ccc(-c3ccccc3)cc2)C1,1,2,-3,1,-7,3
O=C(OCn1ncc(Cl)c(Cl)c1=O)c1cccc(C(F)(F)F)c1,-4,·,·,34*,-1,-1
C1CCCC(NC2=NCCO2)CCC1,1,9,5,-3,·,3
COc1ccc(C(=O)NCC2CCCO2)cc1OC (stereo not drawn),-1,22,3,-10,·,19
COCC(=O)Nc1ccc(S(=O)(=O)Nc2ncccn2)cc1,3,·,·,10,-4,-9
COc1ccc(S(=O)(=O)NC(CC(=O)NCCc2ccc(OC)c(OC)c2)c2ccco2)cc1 (stereo not drawn),0,·,94*,-20,-2,-10
CCCOc1ccc(/C(O)=C2/C(=O)C(=O)N(CCN(C)C)C2c2ccncc2)cc1 (stereo not drawn),36*,·,·,-3,·,·
CN(Cc1ccccc1)C(NC(=O)c1ccco1)C(Cl)(Cl)Cl (stereo not drawn),0,3,10,8,-3,·
CN1CCN(CCCNC(=O)c2nnc(Cc3c(F)cccc3Cl)o2)CC1,1,·,·,3,10*,-5
O=C(O)C(Cc1ccccc1)N1C(=O)C2CCCCC2C1=O (stereo not drawn),-2,25,2,-12,17*,2
CSCCC(NS(=O)(=O)/C=C/c1ccccc1)C(=O)O (stereo not drawn),1,14,-5,-5,10*,1
COc1ccc(-n2c(C)cc(C(=O)CN3CCC(C)CC3)c2C)cc1,1,6,12,-24,-1,-4
CN(CC(=O)NC1CCCc2ccccc21)S(=O)(=O)c1ccc2c(c1)c(=O)n(C)c(=O)n2C (stereo not drawn),0,·,2,-15,-5,10
Cc1nn(CC2CC2)c(=O)n1-c1cccc(Cl)c1,0,10,-5,-2,-1,-12
O=C1CS/C(=N/N=C/c2cccs2)N1,0,7,-12,-1,-1,-30
CCOC(=O)c1c(NS(C)(=O)=O)sc2c1CCC(C)C2 (stereo not drawn),-1,·,-1,6,0,89*
CCn1ccnc1CN1CCN(CC(C)C)C(CCO)C1 (stereo not drawn),0,7,-5,2,-5,·
Cc1cccc(N/N=C(\C#N)S(=O)(=O)C(C)(C)C)c1,1,11,4,-6,17*,18
